According to ChEMBL document CHEMBL5608261, “Pharmacophore Establishment and Optimization of Saturated 1,6-Naphthyridine-Fused Quinazolinones that Inhibit Meningoencephalitis-Causing Naegleria fowleri” (J Med Chem, 2024):

What was measured:
Naegleria fowleri = experiment: Anti-ameobic activity against Naegleria fowleri Nf69 (ATCC 30215) trophozoites assessed as inhibition of amoeba growth incubated for 48 hrs by CellTiter-Glo assay; type: functional, organism-based
Outline: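 Axenic Nf69 trophozoites were seeded at 1 × 10^4 cells/mL in Nelson's complete medium with 10% heat-inactivated FBS. Compound was added at 20 to 0.375 μM (lower ranges for very potent compounds), with vehicle controls, for 48 h at 37 °C and 5% CO2. CellTiter-Glo luminescence gave % growth inhibition versus controls, and triplicate means were fitted to dose–response curves for EC50.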

SH-SY5Y = experiment: Cytotoxicity against human SH-SY5Y cells assessed as reduction in cell viability incubated for 72 hrs by CellTiter-Glo assay; type: toxicity, cell-based; details: sh-sy5y, 72 h
Outline: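 SH-SY5Y cells at 2000 per well attached overnight at 37 °C. Compound from 20 mM DMSO stocks was added in triplicate as a dose series starting at 20 μM, with doxorubicin as positive control.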

[1] = Metabolic stability in CD-1 mouse liver microsomes assessed as half-life incubated for 60 mins by LC-MS/MS analysis; type: ADME, Microsome; details: 1 h
Outline: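 Half-life measured in CD-1 mouse liver microsomes with NADPH over a 60 min exposure.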

[2] = Selectivity index, ratio of CC50 for cytotoxicity against human SH-SY5Y cells to EC50 for anti-amoebic activity against Naegleria fowleri Nf69 (ATCC 30215) assessed as inhibition of amoeba growth; type: toxicity, cell-based; details: for selectivity ratio: SH-SY5Y cells, read-out: Ratio CC50/EC50
[3] = Naegleria fowleri, Nf69 (ATCC 30215), 48 h

Row | Compound | EC50 (Naegleria fowleri; [3]) [µM] | CC50 (SH-SY5Y) [µM] | also measured
1 | CC(C)N1CCC[C@@H]2c3nc4cc(Cl)c(Cl)cc4c(=O)n3CC[C@H]21 (racemic) | 0.04 | > 20 | t1/2 [1]: 41.1 min
2 | COc1ccc2nc3n(c(=O)c2c1)CC[C@@H]1[C@@H]3CCCN1C (racemic) | 7.3 | – | –
3 | Cc1cccc2nc3n(c(=O)c12)CC[C@@H]1[C@@H]3CCCN1C (racemic) | > 10 | > 20 | –
4 | O=C(C1CCOCC1)N1CCC[C@@H]2c3nc4cc(Cl)c(Cl)cc4c(=O)n3CC[C@H]21 (racemic) | > 10 | > 20 | –
5 | CN1CCC[C@@H]2c3nc4ccc(F)cc4c(=O)n3CC[C@H]21 (racemic) | > 10 | > 20 | –
6 | CN1CCC[C@@H]2c3nc4cc(F)ccc4c(=O)n3CC[C@H]21 (racemic) | > 10 | > 20 | –
7 | CN1CCC[C@H]2c3nc4cccc(Cl)c4c(=O)n3CC[C@H]21 (racemic) | > 10 | – | –
8 | CN1CCC[C@H]2c3nc4ccc(Cl)cc4c(=O)n3CC[C@H]21 (racemic) | 2.2 | – | –
9 | COc1ccc2c(=O)n3c(nc2c1)[C@@H]1CCCN(C)[C@@H]1CC3 (racemic) | 1.8 | – | –
10 | O=c1c2cc(Cl)c(Cl)cc2nc2n1CC[C@@H]1[C@@H]2CCCN1Cc1ccncc1 (racemic) | 0.48 | > 20 | –
11 | CN1CCC[C@H]2c3nc4cc(Cl)c(Cl)cc4c(=O)n3CC[C@@H]21 | 2.6 | – | selectivity ratio [2]: > 7.7
12 | CN1CCC[C@H]2c3nc4cc(Cl)c(C(F)(F)F)cc4c(=O)n3CC[C@H]21 (racemic) | 0.27 | > 20 | –
13 | O=c1c2cc(Cl)c(Cl)cc2nc2n1CC[C@@H]1[C@@H]2CCCN1Cc1cccnc1 (racemic) | 0.0002 | > 20 | t1/2 [1]: 21.9 min
14 | CN1CCC[C@@H]2c3nc4cccc(Cl)c4c(=O)n3CC[C@H]21 (racemic) | > 10 | > 20 | –
15 | Cc1cccc2nc3n(c(=O)c12)CC[C@@H]1[C@H]3CCCN1C (racemic) | > 10 | – | –
16 | CN1CCC[C@H]2c3nc4ccccc4c(=O)n3CC[C@H]21 (racemic) | > 10 | – | –
17 | O=c1c2cc(Cl)c(Cl)cc2nc2n1CC[C@@H]1[C@@H]2CCCN1Cc1ccccc1 (racemic) | 0.72 | > 20 | –
18 | O=C(N1CCOCC1)N1CCC[C@@H]2c3nc4cc(Cl)c(Cl)cc4c(=O)n3CC[C@H]21 (racemic) | > 10 | > 20 | –
19 | COc1ccc2nc3n(c(=O)c2c1)CC[C@@H]1[C@H]3CCCN1C (racemic) | > 10 | > 20 | –

Row | Compound | EC50 (Naegleria fowleri; [3]) [µM] | CC50 (SH-SY5Y) [µM] | also measured
20 | CN1CCC[C@@H]2c3nc4cc(Cl)c(C(F)(F)F)cc4c(=O)n3CC[C@H]21 (racemic) | 0.34 | – | –
21 | COc1cc2nc3n(c(=O)c2cc1Cl)CC[C@@H]1[C@@H]3CCCN1CC(C)C | – | > 20 | EC50 (Naegleria fowleri): 0.62 µM; Ratio CC50/EC50 [2]: > 32.3
22 | COc1cc2nc3n(c(=O)c2cc1C#N)CC[C@@H]1[C@@H]3CCCN1C (racemic) | 3.8 | > 20 | –
23 | O=c1c2cc(Cl)c(Cl)cc2nc2n1CC[C@@H]1[C@@H]2CCCN1Cc1cnccn1 (racemic) | 0.05 | > 20 | –
24 | CN(C)CCN1CCC[C@@H]2c3nc4cc(Cl)c(Cl)cc4c(=O)n3CC[C@H]21 (racemic) | 0.18 | 8 | selectivity ratio [2]: 44
25 | CN1CCC[C@@H]2c3nc4ccc(C#N)cc4c(=O)n3CC[C@H]21 (racemic) | 0.67 | – | –
26 | CN1CCC[C@@H]2c3nc4cc(Cl)ccc4c(=O)n3CC[C@H]21 (racemic) | 6 | > 20 | –
27 | CN1CCC[C@H]2c3nc4cc(-c5ccccc5)c(Cl)cc4c(=O)n3CC[C@H]21 (racemic) | 3.4 | > 20 | –
28 | O=c1c2cc(Cl)c(Cl)cc2nc2n1CC[C@@H]1[C@@H]2CCCN1Cc1ccccn1 (racemic) | 2.53 | > 20 | –
29 | Cc1ccc2nc3n(c(=O)c2c1)CC[C@@H]1[C@H]3CCCN1C (racemic) | 2.8 | > 20 | –
30 | CN1CCC[C@H]2c3nc4ccc(C(F)(F)F)cc4c(=O)n3CC[C@H]21 (racemic) | 0.95 | – | –
31 | COc1ccc2c(=O)n3c(nc2c1)[C@H]1CCCN(C)[C@@H]1CC3 (racemic) | 1.5 | > 20 | –
32 | CN1CCC[C@@H]2c3nc4cc(C(F)(F)F)ccc4c(=O)n3CC[C@H]21 (racemic) | 0.99 | – | –
33 | CC(C)(C)C(=O)N1CCC[C@@H]2c3nc4cc(Cl)c(Cl)cc4c(=O)n3CC[C@H]21 (racemic) | > 10 | > 20 | –
34 | CN1CCC[C@@H]2c3nc4cc(-c5ccccc5)c(Cl)cc4c(=O)n3CC[C@H]21 (racemic) | 2.1 | 9.4 | –
35 | CN1CCC[C@H]2c3nc4cc(F)ccc4c(=O)n3CC[C@H]21 (racemic) | > 10 | – | –
36 | CN1CCC[C@H]2c3nc4ccc(C#N)cc4c(=O)n3CC[C@H]21 (racemic) | 2.1 | > 20 | –
37 | Cc1ccc2nc3n(c(=O)c2c1)CC[C@@H]1[C@@H]3CCCN1C (racemic) | 3.1 | – | –
38 | O=C(c1ccccc1)N1CCC[C@@H]2c3nc4cc(Cl)c(Cl)cc4c(=O)n3CC[C@H]21 (racemic) | > 10 | > 20 | –

Row | Compound | EC50 (Naegleria fowleri; [3]) [µM] | CC50 (SH-SY5Y) [µM] | also measured
39 | CN1CCC[C@H]2c3nc4ccc(C(F)(F)F)cc4c(=O)n3CC[C@@H]21 | 4.3 | – | selectivity ratio [2]: > 4.7
40 | COc1cc2nc3n(c(=O)c2cc1Cl)CC[C@@H]1[C@@H]3CCCN1C (racemic) | 0.43 | > 20 | –
41 | COc1cc(Cl)cc2c(=O)n3c(nc12)[C@@H]1CCCN(C)[C@@H]1CC3 (racemic) | > 10 | – | –
42 | CN1CCC[C@H]2c3nc4cc(C(F)(F)F)ccc4c(=O)n3CC[C@H]21 (racemic) | 6.9 | > 20 | –
43 | CN(C)CC(=O)N1CCC[C@@H]2c3nc4cc(Cl)c(Cl)cc4c(=O)n3CC[C@H]21 (racemic) | 0.72 | > 20 | –
44 | CN1CCC[C@@H]2c3nc4cnccc4c(=O)n3CC[C@H]21 (racemic) | > 10 | – | –
45 | O=c1c2cc(Cl)c(Cl)cc2nc2n1CC[C@H]1NCCC[C@H]21 (racemic) | 1.6 | > 20 | –
46 | COc1cc2nc3n(c(=O)c2cc1Cl)CC[C@@H]1[C@@H]3CCCN1CC(C)C (racemic) | – | 1.8 | EC50 (Naegleria fowleri): 0.17 µM; Ratio CC50/EC50 [2]: 10.6
47 | CN1CCC[C@H]2c3nc4ccc(Cl)cc4c(=O)n3CC[C@@H]21 | 4 | – | selectivity ratio [2]: > 5
48 | CN(C)C(=O)CN1CCC[C@@H]2c3nc4cc(Cl)c(Cl)cc4c(=O)n3CC[C@H]21 (racemic) | 0.3 | > 20 | –
49 | CN1CCC[C@H]2c3nc4ccc(F)cc4c(=O)n3CC[C@H]21 (racemic) | > 10 | – | –
50 | CN1CCC[C@H]2c3nc4cc(Cl)ccc4c(=O)n3CC[C@H]21 (racemic) | > 10 | – | –
51 | CN1CCC[C@H]2c3nc4cc(Cl)c(Cl)cc4c(=O)n3CC[C@H]21 (racemic) | 0.26 | – | –
52 | CC(C)NCCN1CCC[C@@H]2c3nc4cc(Cl)c(Cl)cc4c(=O)n3CC[C@H]21 (racemic) | 0.13 | 6.4 | selectivity ratio [2]: 49
53 | CN1CCC[C@@H]2c3nc4ccccc4c(=O)n3CC[C@H]21 (racemic) | > 10 | > 20 | –
54 | COc1cc(Cl)cc2c(=O)n3c(nc12)[C@H]1CCCN(C)[C@@H]1CC3 (racemic) | > 10 | > 20 | –
55 | CN1CCC[C@H]2c3nc4cnccc4c(=O)n3CC[C@H]21 (racemic) | > 10 | – | –
56 | COc1cc2nc3n(c(=O)c2cc1Cl)CC[C@@H]1[C@H]3CCCN1C (racemic) | 0.38 | – | –
